The source made the active and inactive calls. The rule behind the calls is not given here.
How the values were obtained:
[1] = system: A2780; test: Antiproliferative activity against human A2780 cells at 6.1 uM after 3 days by MTT assay; type: functional; conditions: A2780, 72 h
[2] = system: A2780; test: Antiproliferative activity against human A2780 cells after 3 days by MTT assay; type: functional, cell-based; conditions: for IC50: Homo sapiens, A2780, 72 h
Method in brief: (§1)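 Cells plated 6–8 h in 96-well plates. Compound alone, in duplicate at ≥5 concentrations (3-fold serial dilutions, top 100 μM), with final DMSO […] after predilution in FCS. After 3 days, MTT 4 h at 37 °C, formazan dissolved in DMSO, A540. IC50 taken from single dose–response curves; 3–4 experiments. A2780/DX3 kept doxorubicin-free 2–3 days beforehand.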

[3] = Antiproliferative activity against human A2780/DX3 cells after 3 days by MTT assay; type: functional, cell-based; conditions: for IC50: Homo sapiens, A2780/DX3, 72 h; method in brief: as §1
[4] = system: A2780 ADR; test: Reversal of P-gp 170-mediated multidrug resistance in human A2780/DX3 cells assessed as reduction in doxorubicin IC50 at IC5 pretreated for 6 hrs before doxorubicin administration measured after 3 days by MTT assay; type: cell-based; design: scale not given: the % may be the effect or the level left
Method in brief: (§2)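 A2780/DX3 cells went into medium holding the modulator at its MTT-derived 0% or 5% growth-inhibition concentration. Doxorubicin (30–0.048 μM serial dilutions, modulator kept constant) was added 6 h later. MTT (2 mg/mL) was added after 3 days for 4 h at 37 °C, formazan dissolved in DMSO, A540 read. IC50 came from dose–response curves, repeated 4–6 times. % reduction is versus doxorubicin alone in the same experiment. Kruskal–Wallis/Mann–Whitney tests.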

[5] = system: A2780 ADR; test: Reversal of P-gp 170-mediated multidrug resistance in human A2780/DX3 cells assessed as reduction in doxorubicin IC50 at IC0 pretreated for 6 hrs before doxorubicin administration measured after 3 days by MTT assay; type: cell-based; design: scale not given: the % may be the effect or the level left; method in brief: as §2
[6] = system: A2780 ADR; test: Reversal of P-gp 170-mediated multidrug resistance in human A2780/DX3 cells assessed as increase in intracellular doxorubicin accumulation at 5 times IC5 pretreated for 2 hrs before doxorubicin administration measured after 2 hrs by flow cytometry; type: cell-based
Method in brief: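 A2780/DX3 cells (kept in 0.1 μM doxorubicin, drug withdrawn 2–3 days before use) seeded in flasks, grown 24 h to 75–85% confluence. Modulator given at five times the 5%-growth-inhibition concentration for 2 h, then 10 μM doxorubicin for 2 h more. Cells trypsinized, fixed in 3.7% paraformaldehyde/2% sucrose in PBS. Flow cytometry, 488 nm excitation, 575 nm bandpass. Read-out is MFI, with % increase taken from the MFI ratio to doxorubicin alone.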

[7] = Antiproliferative activity against human A2780/DX3 cells at 0.5 uM after 3 days by MTT assay; type: functional; conditions: A2780/DX3, 72 h
[8] = system: A2780; test: Antiproliferative activity against human A2780 cells at 3.1 uM after 3 days by MTT assay; type: functional; conditions: A2780, 72 h
[9] = Antiproliferative activity against human A2780/DX3 cells at 3.7 uM after 3 days by MTT assay; type: functional; conditions: A2780/DX3, 72 h
[10] = system: A2780; test: Antiproliferative activity against human A2780 cells at 12.2 uM after 3 days by MTT assay; type: functional; conditions: A2780, 72 h
[11] = Antiproliferative activity against human A2780/DX3 cells at 1.0 uM after 3 days by MTT assay; type: functional; conditions: A2780/DX3, 72 h
[12] = Down regulation of P-gp 170 expression in human A2780/DX3 cells after 72 hrs by flow cytometry; type: functional, cell-based
Method in brief: (§3)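 Cells exposed 72 h to compound at concentrations giving 5% or 0% growth inhibition. Then washed in PBS/2% FCS; 2.5 × 10^5 cells stained at 4 °C with anti-Pgp MM4.17 monoclonal, then FITC goat anti-mouse IgG, and analysed by flow cytometry.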

[13] = system: A2780; test: Down regulation of P-gp 170 expression in human A2780 cells after 72 hrs by flow cytometry; type: functional, cell-based; method in brief: as §3
[14] = system: A2780; test: Antiproliferative activity against human A2780 cells at 0.20 uM after 3 days by MTT assay; type: functional; conditions: A2780, 72 h
[15] = Antiproliferative activity against human A2780/DX3 cells at 15.6 uM after 3 days by MTT assay; type: functional; conditions: A2780/DX3, 72 h
[16] = system: A2780; test: Antiproliferative activity against human A2780 cells at 1.5 uM after 3 days by MTT assay; type: functional; conditions: A2780, 72 h
[17] = Blockade of L-type calcium channel
[18] = system: A2780; test: Antiproliferative activity against human A2780 cells at 13.1 uM after 3 days by MTT assay; type: functional; conditions: A2780, 72 h
[19] = Antiproliferative activity against human A2780/DX3 cells at 3.0 uM after 3 days by MTT assay; type: functional; conditions: A2780/DX3, 72 h
[20] = system: A2780; test: Antiproliferative activity against human A2780 cells at 2.22 uM after 3 days by MTT assay; type: functional; conditions: A2780, 72 h
[21] = Antiproliferative activity against human A2780/DX3 cells at 2.40 uM after 3 days by MTT assay; type: functional; conditions: A2780/DX3, 72 h
[22] = system: A2780; test: Antiproliferative activity against human A2780 cells at 0.72 uM after 3 days by MTT assay; type: functional; conditions: A2780, 72 h
[23] = Antiproliferative activity against human A2780/DX3 cells at 4.5 uM after 3 days by MTT assay; type: functional; conditions: A2780/DX3, 72 h
[24] = system: A2780; test: Antiproliferative activity against human A2780 cells at 2.1 uM after 3 days by MTT assay; type: functional; conditions: A2780, 72 h
[25] = Antiproliferative activity against human A2780/DX3 cells at 1.5 uM after 3 days by MTT assay; type: functional; conditions: A2780/DX3, 72 h

| Compound | IC5 [2] [µM] | IC50 [2] [µM] | IC5 [3] [µM] | IC50 [3] [µM] | Activity [4] [%] | Activity [5] [%] | Activity [6] [%] | other results |
| --- | --- | --- | --- | --- | --- | --- | --- | --- |
| CC1=CSC(O)(c2ccc(C)cc2)c2noc(=O)n21 (configuration not stated) | 28.8 | > 100 | 31.1 | > 100 | -1 | 4 | < 48 | inhibition at 6.1 µM [1]: 0%; inhibition at 0.5 µM [7]: 0% |
| CC1=CSC(O)(c2cccc([N+](=O)[O-])c2)c2noc(=O)n21 (configuration not stated) | 3.95 | 159 | 15.9 | 129 | 10 | -21 | < 48 | inhibition at 3.1 µM [8]: 0%; inhibition at 3.7 µM [9]: 0% |
| CCCCOC1(c2ccc(Cl)cc2)SC=C(C)n2c1noc2=O (configuration not stated) | 19.7 | 89 | 2.2 | 49 | -16 | -21 | < 48 | inhibition at 12.2 µM [10]: 0%; inhibition at 1 µM [11]: 0% |
| CCCCCOC1(c2ccc(Br)cc2)SC=C(C)n2c1noc2=O (configuration not stated) | 2.6 | 108 | 41.8 | > 100 | -43 | -31 | 52 | Activity [12]: inactive; Activity [13]: inactive; inhibition at 0.2 µM [14]: 0%; inhibition at 15.6 µM [15]: 0% |
| CCOC1(c2ccc(Br)cc2)SC=C(C)n2c1noc2=O (configuration not stated) | 3.3 | > 100 | 7.8 | > 100 | -8 | 6 | < 48 | inhibition at 1.5 µM [16]: 0%; EC50 [17]: 0.04 µM; inhibition at 1 µM [11]: 0% |
| COC1(c2ccc(Cl)cc2)SC=C(C)n2c1noc2=O (configuration not stated) | 28.4 | 166 | 11.7 | 113 |  |  | < 48 | inhibition at 13.1 µM [18]: 0%; inhibition at 3 µM [19]: 0% |
| CCCCCCCCCCCCCCCCCCOC1(c2ccc(Cl)cc2)SC=C(C)n2c1noc2=O (configuration not stated) | 4.74 | > 100 | 6.74 | > 100 | -20 | -24 | < 48 | inhibition at 2.22 µM [20]: 0%; inhibition at 2.4 µM [21]: 0% |
| CCCCCCCCCCCCCCCOC1(c2ccc(Cl)cc2)SC=C(C)n2c1noc2=O (configuration not stated) | 2.1 | > 100 | 14.6 | > 100 | -13 | -14 | < 48 | inhibition at 0.72 µM [22]: 0%; inhibition at 4.5 µM [23]: 0% |
| CC1=CSC(O)(c2ccc([N+](=O)[O-])cc2)c2noc(=O)n21 (configuration not stated) | 7.7 | > 100 | 2.9 | > 100 | -10 | 26 | < 48 | inhibition at 2.1 µM [24]: 0%; inhibition at 1.5 µM [25]: 0% |

— ChEMBL document CHEMBL1139365, “Inhibition of MDR1 activity in vitro by a novel class of diltiazem analogues: toward new candidates” (J Med Chem, 2009)
